Assays:
[1] = pharmacokinetic analysis, DIPG mice models; cited from earlier work
IGF1R/IR [2] = experiment: microPET imaging in mice; type: in vivo, C57BL/6 mice
Procedure, shortened: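 Male C57BL/6 mice (N = 2) under anaesthesia on an Inveon microPET. The 18F-labelled test compound was formulated in 5% ethanol/normal saline and sterile-filtered. 0.2 ± 0.05 mCi was given via tail vein at the start of acquisition. A 68Ge transmission scan was used for attenuation correction. List-mode data were collected for 60 min, Fourier-rebinned, reconstructed by filtered back-projection and expressed as nCi/cc. Images were summed 0–10 and 0–60 min. ROI time-activity curves were drawn for brain, heart, muscle and thalamus.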

IGF1R/IR [3] = experiment: microPET imaging in rats; type: in vivo, Sprague-Dawley rats; conditions: time frames 1-10 min and 81-90 min, tail vein injection
Procedure, shortened: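 Anaesthetised male Sprague-Dawley rats (N = 2) were imaged on an Inveon microPET after tail-vein injection of 0.2 ± 0.05 mCi 18F-labelled test compound in 5% ethanol/normal saline, with acquisition starting at injection. A 68Ge transmission scan provided attenuation correction. List-mode data were collected for 90 min, Fourier-rebinned, reconstructed by filtered back-projection and expressed as nCi/cc. Coronal images were summed 0–10 and 81–90 min. ROI time-activity curves covered heart, muscles and brain.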

IGF1R = conditions: autoradiography; cited from earlier work
IGF1R/IR [4] = experiment: biodistribution in rats 120 min post injection; type: in vivo, Sprague-Dawley rats

Compound	concentration in tumor tissue [1]	brain activity of the radiotracer (IGF1R/IR [2]; microPET)	uptake in heart (IGF1R/IR [2]; microPET)	uptake in muscles (IGF1R/IR [2]; microPET)	time of peak brain level of activity post-injection (IGF1R/IR [2]; microPET time activity curves)	radioligand accumulation in brain (IGF1R/IR [3])	binding in grade IV glioblastoma (GBM) in comparison to control brain tissues (IGF1R)	binding in lung (IGF1R/IR [4])	binding in spleen (IGF1R/IR [4])	binding in stomach (IGF1R/IR [4])	bone uptake ([18F]defluorination) (IGF1R/IR [4])	radioactivity in brain (IGF1R/IR [4])	uptake in heart (IGF1R/IR [4])	uptake in large intestine (IGF1R/IR [4])	uptake in liver (IGF1R/IR [4])	uptake in pancreas (IGF1R/IR [4])	uptake in small intestine (IGF1R/IR [4])
C[C@@]1(C(=O)Nc2ccc(F)nc2)CCCN1c1nc(Nc2cc(C3CC3)n[nH]2)c2cccn2n1 [BMS-754807]	low concentration	–	–	–	–	–	–	–	–	–	–	–	–	–	–	–	–
C[C@@]1(C(=O)Nc2ccc([18F])nc2)CCCN1c1nc(Nc2cc(C3CC3)[nH]n2)c2cccn2n1 [[^18F]BMS-754807]	–	no noticeable brain activity	High uptake	High uptake	less than 1 min	negligible	5.25 times	negligible binding	negligible binding	low binding	no bone uptake	low levels of radioactivity	significant uptake	moderate uptake	moderate uptake	significant uptake	unusually higher uptake
